# Test results reported in the RNAGym collection of RNA variant scans (doi:10.1126/science.aae0568).
# Fewer inactive variants are shown than the library holds.
# B1: tRNA (parent)
# chain: GUUCCGUUGGCGUAAUGGUAACGCGUCUCCCUCCUAAGGAGAAGACUGCGGGUUCGAGUCCCGUACGGAACG
# Variants of: B1
# Experiment: yeast fitness relative to wild type (ratio to wild type); higher = fitter; tRNA-Arg(CCU), competitive growth, 37 C, YPD
# How it was run: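 The tRNA-Arg(CCU) gene variants were made by chemical synthesis with a 3% per-site mutation rate at 69 sites and inserted at the native genomic locus of Saccharomyces cerevisiae. After pooling, the strains were competed in YPD at 37°C for 24 hours in six parallel replicates. Gene amplicons from the start population and each end population were read by 100-nucleotide paired-end sequencing, and Darwinian fitness relative to wild type was taken from genotype frequency changes. Genotypes needed ≥ 100 starting reads, and estimates < 0.5 were set to 0.5.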
row,Variant,yeast fitness
1,GUUCCGCUGGCGUACUGGUAACGCGUCUCCCUCCUAAGGGGAAGACUGCGGGUUCGGGUCCCGUACGGAACG,0.649
2,GUUCCGAUGGCGUAAUGGUAACGCGUCUCCCUCCCAAGGACAAGACUGCGGGUUCGAGUCCCGUACGGAUCG,≤ 0.5
3,GUUCCGAUGGCGUAAUGGUAACGCGUCUCCCUCCUAAGGAGAAGACAGCGGGUUCGAGUCCCGUGCGGAACG,0.523
4,GUUCCGCUGGCGUCAUGGUAACGCGUCUCCCUCCUAAGGAGAAGACUGCGAGUUCGAGUCCCGUACGGAACG,≤ 0.5
5,GUUCCGCUGGCGUAGUGGUUACGGGUCUCCCUCCCCAGGAGAAGACUGCGGGUUCGAGUCCCGUAUGGAACG,≤ 0.5
6,GUUCCGCUGGCGUGAUGGUAACGCGUCUUCUUUCUAAGGAGAAGACUGUGGGUUCGAGUCCCGUACGGAACG,≤ 0.5
7,GUUCCGCUGGCGUAAUGGUCACGCGUCUCCCUCCUAAGGAGAAGACUGCGGGUUCGAGUCCCGUACGGCACG,0.615
8,GUUCCGCUGGCGUAUUGGUAACGCGUCUCCCUCCUAAGGAGAAGACUGUGGGUUCGAGUCCUGUACGGAACG,0.673
9,GUUCCGCUGGCGUAGUGGUAACGCGUCUCCCUCCUAAGGAGAAGACUGCGGGUUCGAGUCCCGUACGGAACG,0.793
10,GUUCCGCUGGCGUUAUGGUAACGCGUCUCCCUCCUAAGGAGAAGACUGCGGGUUCGAGUCCCGUCCGGAACG,≤ 0.5
11,GUUCCGCUGGCGUAGUGGUAACGCGUCUCCCUCCUAAGGAGAAGACUGCGCGUUCGUGUCCCGUACGGAACG,≤ 0.5
12,GUUCCGCUGGCGUUAUGGUAACGCCUCUCCCUCCUAAGUAGAAGACUGCGGGUUCGAGUCCGGUUCGGAACG,≤ 0.5
13,GUUCCGCUGGCGUACUGGUAACGCGUCUCCCUCCUAAGGGGAAGACUGCGGGGUCGAGUCCCGUACGGAACG,≤ 0.5
14,GUUCCGCUGGCGUCAUGGUAACGCGUCUCCCUCCUAAGGAGAAGACUGCGGGUUCGAGUCCCGUACGGACCG,0.594
15,GUUCCGCUGGCGUAGUGGUAACGCGUCUCCCUCCUAAGGAGAAGACUGCGGGUUCGAGUCGCGUAUGGUACG,≤ 0.5
16,GUUCCGAUGGCGUAAUGGUAACGCGUCUCCCUCCUAAGGAGAAGACCGCGGGUUCGAGUCCCGUACGGAACG,0.785
17,GUUCCGCUGGCGUCAUGGUACCGCGUCUCCCUCCUAAGGAGAAGAAUGCGGGUUCGAGUCCCGUACGGAACG,≤ 0.5
18,GUUCCGCUGGCGUCAUGGUAACGCGUCUCCCUCCUAAGGAGAAGACUGCGGGUUCGAGUCCCGUACGGAACG,0.679
19,GUUCCGCUGGCGUGAUGGUAACGCGUCUCCCUCCUAAGGAGAAGACUGCGGGUUCGAGUCCCGUACGGAACG,0.86

row,Variant,yeast fitness
1,GUUCCGCUGGCGUGAUAGUAACGCGUCUCCCUCCUAAGGAGAAGACUGCGGGUUCGAGUCCCGUACGGUUCG,0.594
2,GUUCCGCUGGCGUGAUGGUAACACAUCUCCCUCCUUAGGAGAUGACUGCGGGUUCGAGUCCCGUACGGAACG,≤ 0.5
3,GUUCCGCUGGCGUAAUGGUAACGCGUCUCCCUCCUAAGGAGAAGACUGCGGGUUCGAGUCCCGUACGGAACG,1.01
4,GUUCCGAUGGCGUAAUGGUAACGCGUCUCCCUCCUAAGGAGAAGACUGCGGGUACGAGCCCCGCACGGAACG,≤ 0.5
5,GUUCCGAUGGCGUAAUGGUAACGCGUCUCCCUCCUAAGGAGAAGACUGCGGGUCCGAGUCCCGUACGGAACG,0.734
6,GUUCCGCUGGCGUACUGGUAACGCAUCUCCCUCCUAAAGAGAAGGCUGCGGAUUCGAGUCGCGUACGGAACG,≤ 0.5
7,GUUCCGAUGGCGUAAUGGUAACGCGUCUCCCUCCUAAGGAGAAGACUGCGGGCUCGAGUCCCGUACGGAACG,0.604
8,GUUCCGCUGGCGUAGUGGUUACGGGUCUCCCUCCCCAGGAGAAGACUGCGGGUUCGAGUCACGUACGGAACG,≤ 0.5
9,GUUCCGCUGGCGUGAUAGUAACGCGUCUCCCUCCUAAGGAGAAGACUGCGGGUUCGAGUCCCGUACGGAACG,0.531
10,GUUCCGAUGGCGUAAUGGUAACGCGUCUCCCUCCUAAGGAGAAGACUGCGGGUUCGAGUCCCGAACGGAACG,0.837
11,GUUCCGCUGGCGUGAUGGUAAGGCGUCUCCCUCCUAAGGAGAAGACUGCGGGUUCGAGUCCCGUACGGAACG,≤ 0.5
12,GUUCCGCUGGCGUAGUGCUAACGCGUCUCCCUCCUAAGGAGAAGACUGUGGGUUCGAGUCCCGUACGGAACG,≤ 0.5
13,GUUCCGCUGGCGUACUGGUAACGCGUCUCCCUCCUAAAGAGAAGGCUGCGGAUUCGAGUCGCGUAUGGAACG,≤ 0.5
14,GUUCCGCUGGCGUGAUGGUAACGCAUCUCCCUCCUAAGGAGAGGACUGCGGGUUCGAGUCCCGUACGGCACG,≤ 0.5
15,GUUCCGCUGGCGUACUGGUAACGCGUCUCCCUCCUAAAGAGAAGGCUGCGGAUUCGAGUCGCGUACGGAACG,0.558
16,GUUCCGAUGGCGUAAUGGUAACGCGUCUCCCUCCUAAGGAGAAGACCGCGGGUUCGAGUCCCGUACGGCACG,0.601
17,GUUCCGCUGGCGUAUUGGUAACGCGUCUCCCUCCUAAGAAGAAGACUGCGGGUUCGAGUCCCGUACGGAACG,0.623
18,GUUCCGCUGGCGUAGUAGUAACGCGUCUCCCUCCUAAGGAGAAGACUGCGGGUUCGAGUCCCGUACGGAACG,≤ 0.5
19,GUUCCGCUGGCGUUAUGGUAACGGGUCUCUCUCCUAAGGAGAGGACUGCGGGUUCGAGUCCCGUACGGAACG,≤ 0.5
